Experimental data from ChEMBL document CHEMBL1147108, “Comparison of disk diffusion and agar dilution methods for erythromycin and ciprofloxacin susceptibility testing of Campylobacter jejuni subsp. jejuni” (2007).
In brackets after ≈: the same amount, converted by molar mass.

What was measured:
Type in all cases: functional
[1] = test system: Campylobacter jejuni; experiment: Antimicrobial activity against ciprofloxacin-resistant Campylobacter jejuni isolate by agar dilution test
Summary of the method: (§1)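 Agar dilution MICs of clinical C. jejuni isolates, run at 37°C following CLSI recommendations; C. jejuni ATCC 33560 served as control strain.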

[2] = test system: Campylobacter jejuni; experiment: Antimicrobial activity against ciprofloxacin-resistant Campylobacter jejuni isolates by disk diffusion test
Summary of the method: (§2)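 Isolate suspensions were made in Mueller-Hinton broth to 0.5 McFarland and spread on Mueller-Hinton agar with 5% sheep blood. Disks used were erythromycin 15 μg and ciprofloxacin 5 μg. Plates were held at 37°C for 48 h, and inhibition zone diameters were measured with slipping calipers; 6 mm means no zone.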

[3] = test system: Campylobacter jejuni; experiment: Antibacterial activity against susceptible Campylobacter jejuni isolates by agar dilution test; summary of the method: as §1
[4] = test system: Campylobacter jejuni; experiment: Antibacterial activity against susceptible Campylobacter jejuni isolates by disk diffusion test; details: for MIC: Campylobacter jejuni; summary of the method: as §2
[5] = test system: Campylobacter jejuni; experiment: Antibacterial activity against erythromycin-resistant Campylobacter jejuni isolates by agar dilution test; summary of the method: as §1
[6] = test system: Campylobacter jejuni; experiment: Antibacterial activity against erythromycin-resistant Campylobacter jejuni isolates by disk diffusion test; summary of the method: as §2

Compound	MIC [1]	inhibition zone (IZ) [2]	MIC ([2]; Campylobacter jejuni)	MIC [3]	inhibition zone (IZ) [4]	MIC [4]	MIC [5]	inhibition zone (IZ) [6]	MIC ([6]; Campylobacter jejuni)
O=C(O)c1cn(C2CC2)c2cc(N3CCNCC3)c(F)cc2c1=O [CIPROFLOXACIN]	4 µg/mL (≈ 12.1 µM)	6 mm	4 µg/mL (≈ 12.1 µM)	0.06 µg/mL (≈ 0.181 µM)	21 mm	0.06 µg/mL (≈ 0.181 µM)	–	–	–
CC[C@H]1OC(=O)[C@H](C)[C@@H](O[C@H]2C[C@@](C)(OC)[C@@H](O)[C@H](C)O2)[C@H](C)[C@@H](O[C@@H]2O[C@H](C)C[C@H](N(C)C)[C@H]2O)[C@](C)(O)C[C@@H](C)C(=O)[C@H](C)[C@@H](O)[C@]1(C)O [ERYTHROMYCIN]	–	–	–	0.06 µg/mL (≈ 0.0818 µM)	17.5 mm	0.06 µg/mL (≈ 0.0818 µM)	≥ 256 µg/mL	6 mm	≥ 256 µg/mL
